STAT1 act: activators of IFN-gamma induced STAT1 signaling; NIH 3T3 STAT1-luciferase reporter, luminescence; 100% = IFN-gamma alone, no compound; activation (% of control), % at 5.5 µM; 200,000 compounds, 2.6% hits;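 active means activation above the screen-wide mean activation plus 3 SD, cut at about 130% in these data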;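 further: raw ratio to IFN-gamma control signal so 100% means no change and 0% no light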
PERK inh: inhibitors of human PERK kinase. inhibition, % at 5.6 µM. CHO PERK-DD fusion, SEAP luminescence translation reporter. 220,000 compounds, 0.17% hits. Q9NZJ5;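 active means inhibition above the mean inhibition of all tested compounds plus 3 SD, set separately per screening campaign, cut at about 2.9% in these data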;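 further: PERK kinase domain activated by AP20187 dimerizer at 100 nM; 0% = DMSO with dimerizer and 100% = rapamycin at 8.4 µM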
AHR activator: human AHR activation | P35869 | AHR-responsive luciferase reporter cells, luminescence | activation, % at 5 µM | 320,000 compounds, 2.5% hits | AID 2796; in the data active means activation above about 47%;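 further: 0% = vehicle wells and 100% = reference agonist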
NF-kB neuron act: compounds increasing NF-kB expression in human neuronal cells | NF-kB reporter expression; stronger effect = higher value | fold change at 12.5 µM | 190,000 compounds, 1.6% hits; in the data active means fold change above about 3.3
APP 5'UTR act: activates APP 5'UTR luciferase reporter; activation, % at 2 µM; 190,000 compounds, 1% hits; SH-SY5Y APP 5'UTR luciferase reporter, luminescence; zero percent = DMSO vehicle wells;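 active means activation above a set limit, based on mean plus 3 SD of controls, cut at about 140% in these data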
MDM2 E3 inh: inhibitors of human Mdm2 E3 ubiquitin ligase; Q00987; cell-based MDM2 ubiquitination luciferase reporter, 2 h; 0 = plate control, 100 = twice control, blank-subtracted; signal enhancement, % at 5 µM; 210,000 compounds, 0.11% hits; AID 1230;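 active means signal enhancement of 30% or more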;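 further: luminescence tracks abundance of the self-degrading MDM2-luciferase fusion protein; higher signal means inhibition of MDM2 E3 ligase activity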
Target sequence (Q00987 whole entry, looked up, the tested form may be a part): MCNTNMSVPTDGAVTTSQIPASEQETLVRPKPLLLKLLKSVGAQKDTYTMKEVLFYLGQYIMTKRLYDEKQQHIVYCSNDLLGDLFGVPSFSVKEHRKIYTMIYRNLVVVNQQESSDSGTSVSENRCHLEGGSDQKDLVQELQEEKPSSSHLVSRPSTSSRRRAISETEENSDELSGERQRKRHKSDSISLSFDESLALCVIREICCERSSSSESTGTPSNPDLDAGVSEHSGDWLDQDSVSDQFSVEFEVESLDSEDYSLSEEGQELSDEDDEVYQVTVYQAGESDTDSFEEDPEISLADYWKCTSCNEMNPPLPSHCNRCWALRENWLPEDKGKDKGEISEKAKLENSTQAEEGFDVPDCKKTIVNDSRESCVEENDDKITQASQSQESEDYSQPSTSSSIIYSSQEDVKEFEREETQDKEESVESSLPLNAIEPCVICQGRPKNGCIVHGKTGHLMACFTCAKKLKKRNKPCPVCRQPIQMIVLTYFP
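Timing – 2 h compound exposure at 37 °C · Assay system – mammalian cells stably expressing self-ubiquitinating, self-degrading MDM2 E3–luciferase fusion · Amount – 2000 cells seeded into each well · Measure – % luminescence enhancement versus blank-corrected plate control mean · Measured by – SteadyLite luminescence, 15 min reagent step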
Active calls of the source: *; x = not tested or not shown. In the library only some 4.5% were active in any assay of this set; here they are far more common.

SMILES | STAT1 act | PERK inh | AHR activator | NF-kB neuron act | APP 5'UTR act | MDM2 E3 inh
CCOc1ccc(Nc2ncnc3ccc([N+](=O)[O-])cc23)cc1 | 88 | 0 | 50* | 0.74 | -4 | -30
Clc1ccc(N/N=C/c2ccncc2)cc1Cl | 124 | 0 | 24 | 1.7 | 76 | -7
CCc1cc2c(=O)n(-c3ccc(Br)cc3)cnc2s1 | 137* | -2 | 1 | 2.4 | 13 | -13
COc1ccccc1/C=N/N(C(C)=O)c1nc(-c2ccc(F)cc2)cs1 | 119 | 1 | 56* | 2.2 | 24 | -2
Cc1nc2ccccc2c(=O)n1/N=C/c1ccccn1 | 123 | 3.0* | 3 | 1.2 | 4 | -15
Cn1c(=N)n(CC(=O)c2ccc(Br)s2)c2ccccc21 | 146* | -2 | 71* | 3.1 | 197* | 6
COc1ccc2nc(NC(=S)NC(=O)c3ccco3)sc2c1 | 146* | 0 | -1 | 2.2 | 161* | -16
CC(=O)c1c(C(C)=O)c(C)n(-c2nc(-c3ccc(Br)cc3)c(C)s2)c1C | 101 | 0 | 56* | 0.71 | 7 | -6
Cc1sc(N/N=C/c2cccs2)nc1-c1ccccc1 | 118 | 0 | 78* | 2.3 | 38 | 2
Cc1ccnc(NC(=O)c2oc3ccccc3c2C)c1 | x | x | 44 | x | x | x
Cn1c2ccccc2c2cc(C(=O)NNS(=O)(=O)c3ccc(F)cc3)sc21 | 99 | 0 | 77* | 1.2 | -9 | -13
CSc1cccc(NC(=O)CC(C)n2ccnc2)c1 (stereo not drawn) | x | x | 58* | x | x | x
COc1ccc(OC)c(NC(=O)c2cc(-c3cc(Cl)ccc3O)n[nH]2)c1 | 94 | -2 | 2 | 0.55 | 1 | 4
CCN(CC)C(=O)COc1ccc2oc(C)c(C(=O)OC(C)C)c2c1 | 108 | -3 | 67* | 0.88 | -3 | -5
CCOc1ccccc1Nc1nc(-c2sc(NC(=O)c3ccccc3)nc2C)cs1 | 99 | -1 | 72* | 1.3 | 6 | -10
CCc1cc(=O)oc2cc(C)cc(OCC(=O)NCc3ccncc3)c12 | x | x | 75* | x | x | x
O=C(CCNC(=O)c1ccccc1Cl)NCCc1ccc(C(F)(F)F)cc1 | x | x | -1 | x | x | x
CCc1ccc(-c2ccc(SCC(=O)Nc3nnc(C)s3)nn2)cc1 | 119 | 0 | 7 | 3 | 85 | -17
Cc1onc(-c2c(Cl)cccc2Cl)c1NC(=O)NC1CCSC1 (stereo not drawn) | x | 1 | 3 | x | x | -16
CCOC(=O)N1CCN(C(=O)CSc2nc(=O)n3ccccc3n2)CC1 | x | x | 2 | x | x | x
CS(=O)(=O)Nc1ccc(-c2ccc(/C=C3\SC(N)=NC3=O)o2)cc1 | x | x | 58* | x | x | x
Cn1cc(S(=O)(=O)NCc2ccc(Cl)cc2)c(=O)n(C)c1=O | x | 1 | 1 | x | x | -76
Cc1cccc(NC(=O)Nc2ccc3c(c2)N(C)C(=O)CS3)n1 | 120 | -1 | -4 | 1.6 | 22 | -18
CN(C)CCC1c2ccc(Cl)cc2CCc2cccnc21 (stereo not drawn) (tested in a mixture with another compound) | x | 1 | 21 | x | x | -9
COc1cc([N+](=O)[O-])ccc1NC(=O)Nc1ccc2c(c1)OCCO2 | 103 | 1 | -4 | 0.92 | 22 | -12
SMILES | STAT1 act | PERK inh | AHR activator | NF-kB neuron act | APP 5'UTR act | MDM2 E3 inh
Clc1ccc(-c2ccnc(-n3cccc3)n2)s1 | 98 | 2 | 53* | 1.2 | 13 | -14
O=C(O)COn1c(-c2ccc(Cl)cc2)nc2ccc(Cl)cc21 | 113 | 0 | 67* | 1.8 | 21 | -46
COc1cc(NC(=O)c2cc(-c3ccco3)on2)c(OC)cc1Cl | 104 | 0 | 41 | 1.4 | -10 | -6
CCSc1nc(C(F)(F)F)cc(=O)n1-c1ccccc1 | 102 | 1 | 0 | 0.98 | -6 | -9
COc1ccc(Br)cc1C(=O)Nc1cccc2ncccc12 | 98 | -1 | 27 | 1.4 | 11 | -14
COCCN(C(=O)COC(=O)c1cc(C)oc1C)c1c(N)n(Cc2ccccc2)c(=O)[nH]c1=O | x | x | -2 | x | x | x
CC(=O)Nc1ccc(SCCN2CC[C@@H](C(C)(C)C)CCC2=O)cc1 | x | x | 3 | x | x | x
CC1CCC2(CC1)NC(=O)N(CC(=O)NC(=O)Nc1ccc3c(c1)OCCO3)C2=O (stereo not drawn) | x | 1 | 6 | x | x | 0
O=C(Nc1ccc2c(c1)OCCO2)NC1CCCCC1 | 129* | 1 | 7 | 5.2* | 138* | -45
CC(NC(=O)c1ccc(CS(C)(=O)=O)cc1)c1cccc2ccccc12 (stereo not drawn) | x | x | 3 | x | x | x
C1CCN=C(Nc2nc3c(s2)CCCC3)CC1 | 131* | 0 | 7 | 1.8 | 30 | -2
COc1ccc(NC(=O)NCCC2=CCCCC2)cc1 | 129* | 1 | 18 | 2.9 | 53 | -23
O=c1c(Cl)c(N2CCOCC2)cnn1-c1nc2ccccc2[nH]1 | 136* | 0 | 1 | 1.3 | 104 | -10
Nc1ccccc1-c1nnc(-c2ccccc2N)n1N | 94 | 1 | 48* | 1.1 | 12 | -20
O=C(CSc1cccc[n+]1[O-])Nc1cc([N+](=O)[O-])ccc1Cl | 104 | 1 | 7 | 0.95 | -4 | -25
CC(=O)Nc1ccc(NC(=O)CCC(=O)Oc2ccc(C)cc2)cc1 | x | x | 0 | x | x | x
CC(C)(O)C#Cc1ccc(CN2CCN(C3CCCCC3)C(CCO)C2)s1 (stereo not drawn) | 105 | 0 | -1 | 1.5 | 8 | -9
O=C(CSc1nnc(NC(=O)c2ccccc2F)s1)NCC1CCCO1 (stereo not drawn) | x | x | -2 | x | x | x
Cn1c(C(O)c2ccccc2F)nc(Cl)c1Cl (stereo not drawn) | 109 | 0 | -3 | 1.2 | 22 | -11
Cc1cc2ncn(C(=O)N3CCC(C)CC3)c2cc1C | 113 | -1 | -5 | 1.6 | 51 | 38*
COC(=O)c1c(C)[nH]c(O)c1C=Nc1ccc(C(C)C)cc1 | 117 | 1 | 90* | 1.5 | -20 | -6
Cc1cccc(N2CCN(c3ccc(N4C(=O)CCCC4=O)cc3[N+](=O)[O-])CC2C)c1 (stereo not drawn) | 95 | 0 | 70* | 0.89 | 3 | -3
COc1ccc(C(=O)COC(=O)c2cccnc2Cl)c(OC)c1 | 141* | 0 | 10 | 1.8 | 50 | 1
O=C(O)c1ccc(NC(=O)c2cn(-c3ccccc3)nc2-c2ccc(F)cc2)cc1 | 135* | 1 | 7 | 1.6 | 11 | 6
O=C(c1ccc(Cl)cc1)N1CCN(c2ccc(F)cc2)CC1 | 101 | 0 | 58* | 1.3 | -3 | x
Cc1cc2ncn(C(=O)c3ccc4c(c3)OCO4)c2cc1C | 102 | 1 | 16 | 1.6 | 0 | -5
Cc1ccc(C(=O)Nc2ccc(Cl)cn2)cc1 | 123 | 1 | 2 | 6.6* | 172* | -54
CC1CC(C)CN(c2ncnc3c2cnn3-c2ccc(Cl)cc2)C1 (stereo not drawn) | 118 | 1 | -5 | 0.87 | 233* | -55
O=C(Nc1ccc(OC(F)(F)F)cc1)c1cnccn1 | x | x | -1 | x | x | x
CCOc1ccccc1C(=O)Nc1cc(C)ccc1NC(=O)c1ccco1 | x | x | 68* | x | x | x
